Values after ≈ are worked out from the molar mass of the structure shown.
Legend:
Mus musculus [1] = assay: Apparent peripheral volume of distribution in mouse at 10 to 100 mg/kg, ip; type: ADME, organism-based; set-up: dose 10-100 mg/kg, route intraperitoneal; conditions: in vivo
Summary of the method: (§1)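 Mice, three groups, each received a single intraperitoneal gatifloxacin dose of 10, 50 or 100 mg/kg. Sera were taken by exsanguination under anaesthesia from three mice per group at 0.25–12 h post-dose and stored at −70°C. Levels were measured by bioassay (S. aureus ATCC 29213 indicator; standard curve in control mouse serum) in triplicate, detection range 0.12–64 μg/ml. Pooled data were fitted by maximum likelihood to a two-compartment model with first-order absorption and lag time.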

[2] = Apparent total clearance in human; type: ADME, organism-based; conditions: in vivo, read-out: CLt/F (converted)
Mus musculus [3] = assay: Apparent volume of distribution with respect to the bioavailability in mouse at 10 to 100 mg/kg, ip; type: ADME, organism-based; conditions: in vivo; summary of the method: as §1
Mus musculus [4] = assay: Apparent distribution clearance in mouse at 10 to 100 mg/kg, ip; type: ADME, organism-based; set-up: dose 10-100 mg/kg, route intraperitoneal; conditions: in vivo; summary of the method: as §1
[5] = Apparent total clearance in mouse at 10 to 100 mg/kg, ip; type: ADME, organism-based; set-up: dose 10-100 mg/kg, route intraperitoneal; conditions: in vivo, read-out: CLt/F (converted); summary of the method: as §1
[6] = Half life in mouse at 10 to 100 mg/kg, ip; type: ADME, organism-based; set-up: dose 10-100 mg/kg, route intraperitoneal; conditions: in vivo; summary of the method: as §1
[7] = Ratio of AUC (0 to 24 hrs) for Enterococcus infected patient to MIC for Enterococcus; type: functional
[8] = Half life in human; type: ADME, organism-based; conditions: in vivo
[9] = Ratio of AUC (0 to 24 hrs) for Staphylococcus aureus infected ICR/Swiss mouse model to MIC for Staphylococcus aureus; type: functional
[10] = Ratio of AUC (0 to 24 hrs) for Staphylococcus infected patient to MIC for Staphylococcus; type: functional
Bacillus anthracis = assay: Antimicrobial activity against Bacillus anthracis Ames after 18 hrs by microdilution method; type: functional
Mus musculus [11] = assay: Tlag in mouse at 10 to 100 mg/kg, ip; type: ADME, organism-based; set-up: dose 10-100 mg/kg, route intraperitoneal; conditions: in vivo; summary of the method: as §1

COc1c(N2CCNC(C)C2)c(F)cc2c(=O)c(C(=O)O)cn(C3CC3)c12 (configuration not stated) [GATIFLOXACIN]
Vp/F (Mus musculus [1]): 1.6 L/kg
CL/F [2]: 1.67 mL/min/kg
Vc/F (Mus musculus [3]): 0.2 L/kg
CLd/F (Mus musculus [4]): 128 mL/min/kg
CL/F [5]: 45 mL/min/kg
half-life [6]: 0.6 h
Ratio [7]: 85
half-life [8]: 9 h
Ratio [9]: 83
Ratio [10]: 85
MIC (Bacillus anthracis): 0.125 µg/mL (≈ 0.333 µM)
Tlag (Mus musculus [11]): 0.23 h

Source: ChEMBL document CHEMBL1151423, “Pharmacokinetics-pharmacodynamics of gatifloxacin in a lethal murine Bacillus anthracis inhalation infection model” (Antimicrob Agents Chemother, 2007)
